# Assay outcomes: PubChem, several laboratories
# Most compounds without a hit are left out; they make up all but 1.6% or so of the library.
# TDP2 inh = human TDP2 enzyme inhibitors, primary screen, biochemical, epi absorbance, recombinant enzyme | T5PNP hydrolysis, p-nitrophenol absorbance 415 nm | inhibition, % at 12.8 µM | actives 0.34% (n = 370,000) | AID 720702, 2013;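 active means inhibition above the mean of all tested compounds plus 3 SD, set per campaign, cut at about 25% in these data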
#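 Evaluation: % inhibition relative to enzyme-containing and enzyme-free wells. Material: recombinant human TDP2. Benchmarks: enzyme-free and DMSO wells. Timing: enzyme reaction with compound for 2 h at 37 °C. Compound dosing: 12.8 µM only. Measured by: p-Nitrophenol epi absorbance. Reagent: T5PNP substrate at 5 mM, a TopII-DNA adduct mimic. Replication: single well per compound.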
# CTSL1 counter = Fasciola hepatica cathepsin L1 inhibitors, primary screen, counter-screen for PFM18AAP inhibitor project, biochemical, QFRET, fluorogenic peptide substrate; recombinant F. hepatica cathepsin L1, Z-Leu-Arg-MCA fluorescence; inhibition, % at 5.96 µM; actives 0.49% (n = 300,000);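 active means inhibition above the mean of all tested compounds plus 3 SD, set per screening campaign, cut at about 17% in these data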
# PAD4 inh = human PAD4 inhibitors, primary screen, biochemical, fluorescence polarization, 1536-well format. Protein-arginine deiminase type-4 (Homo sapiens), Q9UM07. recombinant PAD4, RCA probe fluorescence polarization. inhibition, % at 6.36 µM. actives 0.41% (n = 330,000). AID 485272, 2010;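 active means percent inhibition above a cutoff equal to the mean of all tested compounds plus 3 SD, cut at about 15% in these data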
# GSTO1 inh = inhibitors of recombinant GSTO1, primary screen, counter-screen for RBBP9 inhibitor project, biochemical, fluorescence polarization; Glutathione S-transferase omega-1 (Homo sapiens), P78417; activity-based probe fluorescence polarization; inhibition, % at 5.96 µM; actives 1.1% (n = 300,000); AID 1974, 2009;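 active means inhibition above the campaign mean inhibition plus 3 SD, cut at about 35% in these data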
# HKDC1 inhibitor = HKDC1 hexokinase inhibitors, primary screen, biochemical, fluorescence, uHTS. Q2TB90. actives 0.16% (n = 340,000). inhibition, % at 20 µM. recombinant HKDC1, G6PDH/diaphorase resazurin coupled fluorescence;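 active means inhibition above about 35% when tested at 20 µM, limit read from the data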
# Target sequence (Q2TB90 whole entry, looked up): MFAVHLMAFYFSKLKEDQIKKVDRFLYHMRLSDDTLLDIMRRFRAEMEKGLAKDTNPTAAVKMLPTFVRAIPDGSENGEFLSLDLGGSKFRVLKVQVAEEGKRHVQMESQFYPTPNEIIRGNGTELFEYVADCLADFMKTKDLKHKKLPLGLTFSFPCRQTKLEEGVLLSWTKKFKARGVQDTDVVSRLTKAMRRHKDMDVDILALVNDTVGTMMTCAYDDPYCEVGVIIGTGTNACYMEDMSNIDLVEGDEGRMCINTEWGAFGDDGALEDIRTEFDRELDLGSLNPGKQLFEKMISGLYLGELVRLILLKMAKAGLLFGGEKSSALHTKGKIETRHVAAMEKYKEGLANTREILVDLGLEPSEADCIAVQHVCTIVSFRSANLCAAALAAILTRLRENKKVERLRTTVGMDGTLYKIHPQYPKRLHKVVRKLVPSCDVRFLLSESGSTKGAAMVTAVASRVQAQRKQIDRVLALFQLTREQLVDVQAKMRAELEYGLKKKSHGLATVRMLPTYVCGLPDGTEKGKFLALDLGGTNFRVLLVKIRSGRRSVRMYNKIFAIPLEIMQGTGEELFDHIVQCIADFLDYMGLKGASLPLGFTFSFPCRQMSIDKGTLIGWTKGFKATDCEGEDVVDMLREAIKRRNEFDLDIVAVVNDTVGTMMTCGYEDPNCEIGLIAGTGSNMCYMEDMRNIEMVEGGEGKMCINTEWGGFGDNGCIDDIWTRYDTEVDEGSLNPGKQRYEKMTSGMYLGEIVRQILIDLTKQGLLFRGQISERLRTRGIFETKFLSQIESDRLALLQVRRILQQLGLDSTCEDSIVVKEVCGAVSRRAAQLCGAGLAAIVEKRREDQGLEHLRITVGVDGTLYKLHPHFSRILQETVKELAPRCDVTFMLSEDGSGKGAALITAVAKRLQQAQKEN
#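 Assay system: recombinant HKDC1 hexokinase; detection: coupled resazurin fluorescence, excitation 525 nm, emission 613 nm; benchmarks: DMSO-plus-enzyme-mix negative control, buffer-substituted positive control; compound dosing: single 20 µM dose; schedule: 90 min at room temperature in dark; also added: glucose plus 1 mM ATP as hexokinase substrates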
# UCH37 DUB inh = inhibitors of human UCH37 deubiquitinase, primary screen, biochemical, Ub-AMC cleavage, fluorescence. inhibition, % (no concentration beside the values). purified proteasome/UCH37. actives 0.33% (n = 330,000). Ubiquitin carboxyl-terminal hydrolase isozyme L5 (Homo sapiens), Q9Y5K5. AID 588478, 2011;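 active means mean inhibition over replicate wells above about 20%, limit read from the data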
#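 Test system – human UCH37 enzyme supplied as purified proteasome complex · Incubation – 30 min preincubation with enzyme, 25 min cleavage at room temperature · Detection – AMC fluorescence from Ub-AMC cleavage, excitation 355 nm, emission 460 nm · Benchmarks – no-proteasome wells (full inhibition) and compound-free wells (no inhibition)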
# A number is an active result; 0 = inactive; - = not tested or not shown.
SMILES,TDP2 inh,CTSL1 counter,PAD4 inh,GSTO1 inh,HKDC1 inhibitor,UCH37 DUB inh
CCCN1CCCc2cc(CN)ccc21,66,0,28,64,0,0
O=C(NN=Cc1ccc(O)c([N+](=O)[O-])c1)c1ccncc1,-,-,-,-,-,20
CCCc1c(C(=O)N/N=C/c2ccc(OCc3ccccc3)c(OC)c2)nnn1-c1nonc1N,0,16.9,0,0,0,-
CN(C)C(=O)c1ccc2c(c1[N+](=O)[O-])C(=O)c1ccccc1C2=O,0,0,0,36,0,0
COc1cccc(COc2nc3c(c(=O)n(C)c(=O)n3C)n2C)c1,0,0,0,36,0,0
O=C(c1ccccc1)C1C(=O)c2ccccc2C1=O,0,0,0,0,0,31
Cc1ccc(Nc2c(-c3ccccn3)nc3ccc(C)cn23)cc1,0,19,0,0,0,0
N#CC1=C(N)C(C#N)(C#N)C2(C(=O)Nc3ccccc32)C2CCCC=C12 (centres undefined),0,20.1,0,0,0,0
CNc1cccccc1=S,0,0,0,37.0,0,0
N#C/C(C(=O)Nc1ccc(Cl)cc1)=C(/S)Nc1ccccc1,0,0,0,52.2,0,-
CC(C)(C)c1ccc(C=NN2C(=O)CSC2=S)cc1,-,-,-,-,-,0
NC(=N\N=Cc1ccccc1)/C(N)=N/N=Cc1ccccc1,0,-,-,-,0,0
Cn1c(=O)oc2cc(S(=O)(=O)NCCC(=O)NC3CCCC3)ccc21,0,0,0,0,0,0
Cn1c(=O)c2cc(NC(=O)c3ccccc3Cl)c(=O)oc2n(C)c1=O,0,27.0,0,0,0,0
Cc1oncc1-c1csc(-c2ccccc2Cl)n1,0,0,0,0,0,0
Brc1cccc(C=NNc2nc(N3CCCCC3)nc(N3CCCCC3)n2)c1,-,-,-,-,-,0
Cc1ccc2c(c1)-c1c(cnn1CC(=O)N(Cc1ccco1)C1CCCCC1)CO2,0,29.0,0,0,0,0
Cn1c(SCC(=O)CC(=O)Nc2ccccc2)nnc1-c1ccc(O)cc1,0,27,0,0,0,0
C#CNC(=O)C1(CC=C)CCNCC1,0,0,0,0,0,32
COc1cccc(/C=N/Nc2ccc([N+](=O)[O-])cn2)c1O,0,0,0,0,36,-
O=c1c2ccccc2nc(/C=C/c2ccccc2)n1CCc1ccccc1,0,0,0,0,0,0
CC(=O)c1c(C(C)=O)c(C)n(-c2cccc([N+](=O)[O-])c2)c1C,0,0,0,0,0,0
Cc1ccc(NC(=S)N/N=C/c2c(C)[nH]c3ccccc23)cc1,0,0,0,0,0,-
CCCOc1ccc(-c2c(C(=O)NN=Cc3ccc(C)cc3)nnn2-c2nonc2N)cc1,-,-,-,-,-,0
CC(C)(CC(=O)O)CC(=O)NCc1c(Cl)cccc1Sc1ccc(Cl)cc1,0,0,0,37,0,0
SMILES,TDP2 inh,CTSL1 counter,PAD4 inh,GSTO1 inh,HKDC1 inhibitor,UCH37 DUB inh
O=C1SCCC1NS(=O)(=O)c1ccc([N+](=O)[O-])cc1 (centres undefined),0,21,0,0,0,0
Cc1ccc(NC(=O)CN(C)C(=O)C(C)OC(=O)CNC(=O)c2ccc(Cl)c([N+](=O)[O-])c2)cc1 (centres undefined),0,28,0,0,0,0
c1coc(C2Nc3cccc4cccc(c34)N2)c1,-,0,0,50.4,-,-
CC1CCCC(NC(=O)NC(=O)CCl)C1C (centres undefined),0,24,0,99,0,0
O=C1/C(=C\c2ccc([N+](=O)[O-])cc2)CCc2ccccc21,0,0,0,0,0,0
CCOc1ccc(S(=O)(=O)NCCC2=CCCCC2)c2ccccc12,0,0,0,0,0,0
CCOC(=O)C(C(C)=NNC(=O)c1ccccc1[N+](=O)[O-])C(C)C (centres undefined),-,-,-,-,-,0
Cc1cc(NC(=O)CCC(=O)N(c2cccnc2)C(C(=O)NC2CCCC2)c2ccccc2F)no1 (centres undefined),0,0,0,0,0,0
Cc1ccc(OCc2nnc(SCC(=O)CC(=O)Nc3ccccc3)o2)cc1,0,25,0,0,0,0
CCn1c(/C=C/Nc2ccccc2)[n+](CC)c2ccc(Cl)cc21,0,0,0,0,0,0
CC(/C=C1\SC(=S)N(CCC(=O)Nc2cccc(C(=O)O)c2)C1=O)=C\c1ccccc1,0,0,0,0,0,22
CC(NC(=O)C(=O)N1CCOCC1)C(c1cccs1)N1CCN(c2ccc(F)cc2)CC1 (centres undefined),0,26,0,0,0,0
Clc1cccc(C=NN2CCN(Cc3ccccc3)CC2)c1,-,-,-,-,-,0
CC(C)N=C1NN=C(c2ccc(F)cc2)CS1,0,17,0,0,0,0
CCOc1ccc(C2CC(c3ccc(OC)cc3)n3ncnc3N2)cc1 (centres undefined),0,18.1,0,0,0,0
COc1ccc(/C=C2/C(=O)N(c3ccccc3)N=C2C)cc1OC,77,-,-,-,0,-
CCCSc1nc2c(cnn2-c2ccccc2)c(=O)n1N,0,0,0,0,0,0
CC1CCCCC1NC(=O)NC(=O)CCl (centres undefined),0,0,0,94,0,0
O=c1c(=Cc2ccc(CNS(=O)(=O)c3ccccc3)o2)sc2n1CCN=2,-,-,-,-,-,0
CC(=NNC(=O)c1ccc(Br)o1)c1cccc(NC(=O)c2ccc(C)o2)c1,-,-,-,-,-,0
COc1cccc(C(=O)NNC2OC(CO)C(O)C2O)c1 (centres undefined),0,19,0,0,0,0
Cc1ccccc1Cn1cc(NC(=O)CCCn2nc([N+](=O)[O-])cc2C)cn1,0,0,0,0,0,0
c1coc(-c2cnc3ccccc3n2)c1,0,-,-,-,-,-
Brc1cc2c(cc1Br)OCCOCCOCCO2,0,0,0,37.1,0,0
NC(=S)N/N=C\c1c(OCc2ccccc2Cl)ccc2ccccc12,0,30,0,0,0,-
CCOc1cc(N2CCOCC2)c(OCC)cc1NC(=O)CSc1ncccn1,0,0,0,0,0,0
Cc1ccc(-n2[nH]c(C)c(C=NNC(=O)c3ccc(O)cc3O)c2=O)cc1,-,-,-,-,-,0
